Blank lines part the entries; values can stand above or below the molecule they belong to.
Assays:
skelemin fragment [1] = molecular target: T1, skelemin fragment (Mus musculus, UniProt Q62234); experiment: Solid-phase assay: binding of [125I]skelemin to peptides coated on wells; conditions: wells coated with peptide 20 μg/mL, postcoated with 1% BSA
T1 sequence (Q62234 1113-1666): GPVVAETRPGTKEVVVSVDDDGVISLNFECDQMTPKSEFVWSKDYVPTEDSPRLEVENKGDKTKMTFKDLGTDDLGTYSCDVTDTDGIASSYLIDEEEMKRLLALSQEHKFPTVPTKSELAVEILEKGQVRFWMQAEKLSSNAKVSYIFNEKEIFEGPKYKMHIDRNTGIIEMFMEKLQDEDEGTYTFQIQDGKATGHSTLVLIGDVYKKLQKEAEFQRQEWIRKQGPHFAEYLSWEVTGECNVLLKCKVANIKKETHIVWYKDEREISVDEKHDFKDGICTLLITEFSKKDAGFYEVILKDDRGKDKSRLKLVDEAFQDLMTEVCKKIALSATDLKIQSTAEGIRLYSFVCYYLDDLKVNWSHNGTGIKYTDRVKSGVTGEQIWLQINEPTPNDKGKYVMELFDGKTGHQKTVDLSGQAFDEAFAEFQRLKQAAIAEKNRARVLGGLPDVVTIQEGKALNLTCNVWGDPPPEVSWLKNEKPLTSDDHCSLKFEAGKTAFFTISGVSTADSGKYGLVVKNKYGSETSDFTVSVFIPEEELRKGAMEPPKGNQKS
Summary of the method: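 Mouse skelemin fragment (residues 1113–1666) made as a GST fusion, cut free with thrombin and radioiodinated. Wells coated with wild-type or mutant αIIb 989–1008 peptide at 20 μg/mL, postcoated with 1% BSA, then given various concentrations of [125I]skelemin. Bound radioactivity counted.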

[2] = molecular target: fibrinogen D100 (100 kDa) fragment (human); experiment: solid-phase binding assay with 125I-labelled protein
[3] = molecular target: fibrin monomer with both fibrinopeptides A and B cleaved (human) (UniProt P02671); experiment: as above
[4] = molecular target: human fibrinogen, depleted of fibronectin and plasminogen (human) (UniProt P02671); experiment: as above
[5] = molecular target: T2, skelemin binding to αIIbβ3 (Mus musculus, UniProt Q62234); design: species or system human
T2 sequence (Q62234 1113-1666): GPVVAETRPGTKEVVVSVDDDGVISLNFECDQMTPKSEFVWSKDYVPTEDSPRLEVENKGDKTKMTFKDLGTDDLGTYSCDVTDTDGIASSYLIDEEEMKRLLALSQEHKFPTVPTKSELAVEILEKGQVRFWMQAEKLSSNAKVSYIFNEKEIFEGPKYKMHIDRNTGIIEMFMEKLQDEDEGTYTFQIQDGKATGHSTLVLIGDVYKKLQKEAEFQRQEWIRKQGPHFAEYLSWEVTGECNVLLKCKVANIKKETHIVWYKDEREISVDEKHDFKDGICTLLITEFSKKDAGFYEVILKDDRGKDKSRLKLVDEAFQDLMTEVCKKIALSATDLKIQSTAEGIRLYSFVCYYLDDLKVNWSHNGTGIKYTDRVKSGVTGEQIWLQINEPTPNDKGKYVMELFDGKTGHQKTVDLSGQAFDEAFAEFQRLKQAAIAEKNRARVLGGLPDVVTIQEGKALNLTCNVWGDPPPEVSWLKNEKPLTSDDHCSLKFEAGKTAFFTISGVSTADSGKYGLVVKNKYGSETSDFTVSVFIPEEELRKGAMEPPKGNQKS

skelemin fragment [6] = molecular target: T1, skelemin fragment; assay type: binding
Summary of the method: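 CM5 chip carried amine-coupled skelemin fragment (~900 RU). αIIb 989–1008 peptide at 0, 10, 20, 40, 100 and 200 μM in HBS-P with 1 mM Ca2+ and 1 mM Mg2+, injected at 5 μL/min for 10 min. Signal corrected against an EDC/NHS-activated, ethanolamine-blocked blank cell. Kd from best fit to an interaction model.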

[7] = molecular target: αIIb 9-mer peptides with mutations of Val990, Phe992, and Leu1000; experiment: peptide or protein array
[8] = molecular target: cellulose-bound αIIb 9-mer peptide with Arg995 substituted with Ala (human) (UniProt P08514); experiment: peptide or protein array
[9] = molecular target: cellulose-bound αIIb 9-mer peptide with Arg997 substituted with Ala (human) (UniProt P08514); experiment: peptide or protein array
[10] = molecular target: platelet integrin αIIbβ3 (human) (UniProt P05106); experiment: solid-phase binding assay with 125I-labelled protein
αIIbβ3 [11] = assay type: binding, human
Summary of the method: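 αIIbβ3 purified from human platelets on Concanavalin A-agarose. Passed at 0, 50, 100, 200 and 500 μg/mL in HBS-P with 1 mM Ca2+/Mg2+ over amine-coupled skelemin fragment (~900 RU), with a fibrinogen parallel cell (~1300 RU) checking resting state. For activation, DTT 3 mM final, 15 min at 4 °C, then extensive dialysis; activated integrin injected 5 min at 10 μL/min. Blank-cell corrected.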

αIIbβ3 [12] = assay type: binding, human; conditions: integrin adsorbed on plastic without ligand

Chain of fibrin monomer with both fibrinopeptides A and B cleaved (human) (P02671 36-866, chain 1 of 3): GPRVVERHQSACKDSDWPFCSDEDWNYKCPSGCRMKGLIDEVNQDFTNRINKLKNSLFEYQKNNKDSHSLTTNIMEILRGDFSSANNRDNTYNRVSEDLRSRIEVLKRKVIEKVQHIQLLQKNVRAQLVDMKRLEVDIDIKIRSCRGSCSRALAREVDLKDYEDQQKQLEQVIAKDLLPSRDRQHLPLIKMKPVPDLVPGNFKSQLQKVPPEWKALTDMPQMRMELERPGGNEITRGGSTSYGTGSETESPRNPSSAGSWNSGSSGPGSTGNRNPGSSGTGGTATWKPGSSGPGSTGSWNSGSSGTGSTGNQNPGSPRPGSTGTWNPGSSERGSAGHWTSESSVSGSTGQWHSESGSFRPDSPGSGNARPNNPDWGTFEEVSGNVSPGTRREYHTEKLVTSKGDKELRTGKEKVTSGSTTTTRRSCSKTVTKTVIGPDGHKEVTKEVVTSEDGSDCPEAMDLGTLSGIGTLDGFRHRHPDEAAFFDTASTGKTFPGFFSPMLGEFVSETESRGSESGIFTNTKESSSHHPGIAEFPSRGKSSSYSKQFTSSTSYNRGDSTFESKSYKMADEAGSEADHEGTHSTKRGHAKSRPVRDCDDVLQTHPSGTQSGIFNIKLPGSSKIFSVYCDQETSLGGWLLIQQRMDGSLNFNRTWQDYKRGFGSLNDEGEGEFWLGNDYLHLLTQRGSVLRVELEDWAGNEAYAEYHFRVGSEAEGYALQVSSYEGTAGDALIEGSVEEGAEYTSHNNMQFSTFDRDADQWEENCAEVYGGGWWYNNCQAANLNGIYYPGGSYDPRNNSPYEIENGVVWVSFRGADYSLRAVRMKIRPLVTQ
Chain of fibrin monomer with both fibrinopeptides A and B cleaved (human) (P02675 45-491, chain 2 of 3, further chain): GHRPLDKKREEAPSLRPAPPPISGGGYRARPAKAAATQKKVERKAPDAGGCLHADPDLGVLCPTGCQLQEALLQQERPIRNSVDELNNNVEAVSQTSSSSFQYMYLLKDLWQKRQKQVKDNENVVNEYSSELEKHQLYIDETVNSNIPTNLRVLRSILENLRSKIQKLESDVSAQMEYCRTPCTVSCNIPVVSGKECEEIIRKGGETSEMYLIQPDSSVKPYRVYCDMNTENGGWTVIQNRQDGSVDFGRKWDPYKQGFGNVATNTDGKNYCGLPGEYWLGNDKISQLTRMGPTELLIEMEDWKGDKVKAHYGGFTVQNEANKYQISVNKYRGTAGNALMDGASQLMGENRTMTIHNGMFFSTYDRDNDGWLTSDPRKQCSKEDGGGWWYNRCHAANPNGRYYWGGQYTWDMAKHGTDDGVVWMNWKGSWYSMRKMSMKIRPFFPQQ
Chain of fibrin monomer with both fibrinopeptides A and B cleaved (human) (P02679 27-453, chain 3 of 3, further chain): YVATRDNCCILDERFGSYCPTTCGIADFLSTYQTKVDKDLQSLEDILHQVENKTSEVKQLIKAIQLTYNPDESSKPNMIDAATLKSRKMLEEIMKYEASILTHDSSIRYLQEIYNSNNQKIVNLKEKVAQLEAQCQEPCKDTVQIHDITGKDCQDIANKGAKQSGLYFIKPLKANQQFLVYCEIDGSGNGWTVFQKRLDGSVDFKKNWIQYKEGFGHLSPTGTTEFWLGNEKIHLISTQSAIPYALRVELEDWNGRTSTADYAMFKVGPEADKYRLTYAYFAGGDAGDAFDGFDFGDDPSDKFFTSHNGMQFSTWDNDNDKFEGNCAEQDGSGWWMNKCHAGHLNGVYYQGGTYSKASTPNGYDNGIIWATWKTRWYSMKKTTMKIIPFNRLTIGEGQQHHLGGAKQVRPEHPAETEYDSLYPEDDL
Chain of human fibrinogen, depleted of fibronectin and plasminogen (human) (P02671 36-866, chain 1 of 3): as the sequence (P02671 36-866, chain 1 of 3) above
Chain of human fibrinogen, depleted of fibronectin and plasminogen (human) (P02675 45-491, chain 2 of 3, further chain): as the sequence (P02675 45-491, chain 2 of 3, further chain) above
Chain of human fibrinogen, depleted of fibronectin and plasminogen (human) (P02679 27-453, chain 3 of 3, further chain): as the sequence (P02679 27-453, chain 3 of 3, further chain) above

Molecule: platelet integrin αIIbβ3 (from UniProt P05106 27-788) (complex)
- amount of αIIbβ3 bound [2]: 76 ng
- amount of αIIbβ3 bound [3]: 76 ng
- amount of αIIbβ3 bound [4]: 76 ng

Molecule: KVGFFKANAPALEEDDEEGE [mutant αIIb peptide]
- Inhibition of skelemin binding to αIIbβ3 prebound to ligands ([5]; mutant peptide): did not inhibit
- Binding to skelemin coupled to the chip (SPR) (skelemin fragment [6]): did not bind
- Binding of [125I]skelemin to immobilized peptide (skelemin fragment [1]): lost the ability to bind

B1: recombinant fragment spanning immunoglobulin C2-like motifs 3–7 of mouse skelemin (domain or fragment)
chain: GPVVAETRPGTKEVVVSVDDDGVISLNFECDQMTPKSEFVWSKDYVPTEDSPRLEVENKGDKTKMTFKDLGTDDLGTYSCDVTDTDGIASSYLIDEEEMKRLLALSQEHKFPTVPTKSELAVEILEKGQVRFWMQAEKLSSNAKVSYIFNEKEIFEGPKYKMHIDRNTGIIEMFMEKLQDEDEGTYTFQIQDGKATGHSTLVLIGDVYKKLQKEAEFQRQEWIRKQGPHFAEYLSWEVTGECNVLLKCKVANIKKETHIVWYKDEREISVDEKHDFKDGICTLLITEFSKKDAGFYEVILKDDRGKDKSRLKLVDEAFQDLMTEVCKKIALSATDLKIQSTAEGIRLYSFVCYYLDDLKVNWSHNGTGIKYTDRVKSGVTGEQIWLQINEPTPNDKGKYVMELFDGKTGHQKTVDLSGQAFDEAFAEFQRLKQAAIAEKNRARVLGGLPDVVTIQEGKALNLTCNVWGDPPPEVSWLKNEKPLTSDDHCSLKFEAGKTAFFTISGVSTADSGKYGLVVKNKYGSETSDFTVSVFIPEEELRKGAMEPPKGNQKS
modifications: 125I label (IODO-GEN) where used as [125I]skelemin
- reduction of binding against the wild-type peptide [7]: 40 to 50%
- reduction of binding against the wild-type peptide [8]: 70%
- reduction of binding against the wild-type peptide [9]: 70%
- Kd, high-affinity class of binding sites [10]: 123 nM
- Kd, low-affinity class of binding sites [10]: 1.1 µM
- N, high-affinity interaction (skelemin to receptor) (skelemin per receptor) [10]: 1
- N, low-affinity interaction (skelemin to receptor) (skelemin per receptor) [10]: 0.33

B2: skelemin fragment: recombinant fragment spanning immunoglobulin C2-like motifs 3–7 of mouse skelemin, residues 1113–1666 (protein)
chain: GPVVAETRPGTKEVVVSVDDDGVISLNFECDQMTPKSEFVWSKDYVPTEDSPRLEVENKGDKTKMTFKDLGTDDLGTYSCDVTDTDGIASSYLIDEEEMKRLLALSQEHKFPTVPTKSELAVEILEKGQVRFWMQAEKLSSNAKVSYIFNEKEIFEGPKYKMHIDRNTGIIEMFMEKLQDEDEGTYTFQIQDGKATGHSTLVLIGDVYKKLQKEAEFQRQEWIRKQGPHFAEYLSWEVTGECNVLLKCKVANIKKETHIVWYKDEREISVDEKHDFKDGICTLLITEFSKKDAGFYEVILKDDRGKDKSRLKLVDEAFQDLMTEVCKKIALSATDLKIQSTAEGIRLYSFVCYYLDDLKVNWSHNGTGIKYTDRVKSGVTGEQIWLQINEPTPNDKGKYVMELFDGKTGHQKTVDLSGQAFDEAFAEFQRLKQAAIAEKNRARVLGGLPDVVTIQEGKALNLTCNVWGDPPPEVSWLKNEKPLTSDDHCSLKFEAGKTAFFTISGVSTADSGKYGLVVKNKYGSETSDFTVSVFIPEEELRKGAMEPPKGNQKS
modifications: 125I label (IODO-GEN) where used as [125I]skelemin; left off: GST, end not stated, cleaved
- Interaction of resting soluble αIIbβ3 with immobilized skelemin fragment (αIIbβ3 [11]; resting integrin, various concentrations): No interaction was detected
- Binding of DTT-treated soluble αIIbβ3 to immobilized skelemin fragment (αIIbβ3 [11]; αIIbβ3 activated with 3 mM DTT 15 min at 4 °C, 0-500 μg/mL): did not bind
- Skelemin binding to αIIbβ3 immobilized directly on plastic (αIIbβ3 [12]): small amount

Continued, values first:

- Binding of [125I]skelemin to immobilized peptide (skelemin fragment [1]): reduced level of skelemin binding
Molecule: GY^715 WALLITIADRKEFAKF^730 [β3 mutant 1]

- Overall activity relative to the wild-type counterpart ([5]; skelemin binding and inhibition): residual activity
- Binding of [125I]skelemin to immobilized peptide (skelemin fragment [1]): still further loss
Molecule: GY^715 WALLITIADAKEFAKF^730 [β3 mutant 2]
